Measured values published in ChEMBL document CHEMBL3877317, “Quinazolinone derivatives: Synthesis and comparison of inhibitory mechanisms on α-glucosidase” (Bioorg Med Chem, 2017).
Calls of active or inactive are those of the source. No cut-off for these calls is given here.

Experiments:
[1] = Non-competitive inhibition of Saccharomyces cerevisiae alpha-glucosidase type 1 using p-nitro-phenyl-alpha-D-glucopyranoside as substrate preincubated for 10 mins followed by substrate addition measured after 5 mins every 10 secs by Lineweaver-Burk plot analysis
In short: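 Same pNPG assay (0.1 M potassium phosphate pH 6.8, A405 every 10 s, ambient temperature), inhibitor 0-24 µM (or 0-16 µM). Inhibition type assigned from Lineweaver-Burk plots. KI taken from the secondary plot.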

[2] = tested on: Saccharomyces cerevisiae; assay: Binding affinity to Saccharomyces cerevisiae alpha-glucosidase type 1 assessed as fluorescence quenching by measuring relative fluorescence intensity at 50 uM by fluorescence spectrophotometric method
In short: (§1)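 Intrinsic enzyme fluorescence (peak 330 nm) recorded with excitation 280 nm, emission 300-500 nm, 25 °C. Enzyme 0.1 mg/mL in 0.1 mM sodium phosphate buffer; compound series 0-50 µM or 0-60 µM. Relative intensity expressed as F/F0 against enzyme alone.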

[3] = Inhibition of Saccharomyces cerevisiae alpha-glucosidase type 1 using p-nitro-phenyl-alpha-D-glucopyranoside as substrate preincubated for 10 mins followed by substrate addition measured after 5 mins every 10 secs
In short: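 Enzyme (7 U/mL, 50 µL) with sample at varied concentrations, then 5 mM pNPG (200 µL) in 0.1 M potassium phosphate pH 6.8. A405 read every 10 s at ambient temperature. Relative activity = slope with inhibitor / slope without × 100. Acarbose as positive control.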

[4] = tested on: Saccharomyces cerevisiae; assay: Binding affinity to Saccharomyces cerevisiae alpha-glucosidase type 1 assessed as Stern-Volmer quenching constant at 25 degC by fluorescence spectrophotometric method
In short: (§2)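 Fluorescence quenching: enzyme (0.1 mg/mL, 50 µL) mixed with sample at varied concentrations in 0.1 mM sodium phosphate buffer, 25 °C. Excitation 280 nm, emission scanned 300-500 nm. F0/F plotted against [Q] and fitted to the Stern-Volmer equation (F0/F = 1 + Kqτ0[Q] = 1 + Ksv[Q]) to give Ksv and Kq.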

[5] = tested on: Saccharomyces cerevisiae; assay: Binding affinity to Saccharomyces cerevisiae alpha-glucosidase type 1 assessed as quenching velocity constant of biomolecular reaction at 25 degC by fluorescence spectrophotometric method; in short: as §2
[6] = tested on: Saccharomyces cerevisiae; assay: Binding affinity to Saccharomyces cerevisiae alpha-glucosidase type 1 at 25 degC by fluorescence spectrophotometric method
[7] = tested on: Saccharomyces cerevisiae; assay: Reversible inhibition of Saccharomyces cerevisiae alpha-glucosidase type 1 at 8 to 24 uM using p-nitro-phenyl-alpha-D-glucopyranoside as substrate preincubated for 10 mins followed by substrate addition measured after 5 mins every 10 secs
[8] = tested on: Saccharomyces cerevisiae; assay: Binding affinity to Saccharomyces cerevisiae alpha-glucosidase type 1 assessed as fluorescence quenching by measuring relative fluorescence intensity at 60 uM by fluorescence spectrophotometric method; in short: as §1

## O=c1[nH]c(-c2ccc(Cl)cc2)nc2ccccc12
[1]
  Ki: 9.1 µM
[2]
  Activity: 39.3%
[3]
  IC50: 12.5 µM
[4]
  KSV: 3.1 ×10⁴ L/mol
[5]
  Kq: 3.1 ×10¹² L/mol.s
[6]
  K: 1.78 ×10⁴ L/mol
[7]
  inhibition: Active

## Oc1nc(-c2ccc(F)cc2)nc2ccccc12
[3]
  IC50: > 57.2 µM

## O=c1[nH]c(-c2ccc(Br)cc2)nc2ccccc12
[1]
  Ki: 10.6 µM
[3]
  IC50: 15.6 µM
[4]
  KSV: 7.26 ×10³ L/mol
[5]
  Kq: 7.26 ×10¹¹ L/mol.s
[8]
  Activity: 69.3%
[6]
  K: 1.25 ×10⁴ L/mol
[7]
  inhibition: Active

## C[C@H]1O[C@H](O[C@H]2[C@H](O)[C@@H](O)[C@@H](O[C@H]3[C@H](O)[C@@H](O)C(O)O[C@@H]3CO)O[C@@H]2CO)[C@H](O)[C@@H](O)[C@@H]1N[C@H]1C=C(CO)[C@@H](O)[C@H](O)[C@H]1O (stereo partly specified) [ACARBOSE]
[3]
  IC50: 475 µM
